Series [1] is described as follows: Concentration of compound that gives 50% of the maximum acceleration of lysis was determined by clot lysis assay using human plasma. In kind it is functional.
Series [2] is described as follows: In vitro inhibition of purified Carboxypeptidase N (CPN) by spectrophotometric assay.
The nature of series [3]: In vitro inhibition of thrombin-activatable fibrinolysis was determined against TAFIa enzyme by ECL assay.
Series [4] deals with Carboxypeptidase B2 (Homo sapiens) (UniProt Q96IY4). Description: In vitro inhibition of activated thrombin-activatable fibrinolysis inhibitor (TAFIa) was determined by ECL enzyme assay.
The nature of series [5]: Half life in rhesus. It counts as ADME, organism-based, Macaca mulatta. Particulars: rhesus monkey, in vivo.
The nature of series [6]: Tested in vivo for time-to-occlusion in jugular vein of african green monkey when administered along with saline. In kind it is functional, Cercopithecidae. In a few lines:
(§1)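 African green monkey jugular vein model. Time-to-occlusion is recorded during iv bolus plus continuous infusion for 300 min; vehicle-treated animals are included.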

Series [7] is described as follows: Bioavailability in rhesus. In kind it is ADME, organism-based, Macaca mulatta. Particulars: rhesus monkey, in vivo.
The nature of series [8]: Half life in rat. It counts as ADME, organism-based. Particulars: in vivo.
Series [9] can be described thus: Tested in vivo for bleeding time in african green monkey when administered along with saline. In kind it is functional, Cercopithecidae. In outline:
(§2)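 African green monkeys receive an iv bolus and then continuous infusion for 300 min, or vehicle. Template bleeding time is measured.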

Series [10] in a line: Tested in vivo for time-to-occlusion in jugular vein of african green monkey when administered at a dose of 0.03 mg/kg iv bolus + 0.01 mg/(kg.min) continuous infusion. In kind it is functional, Cercopithecidae. In outline: as §1
Series [11] can be described thus: Bioavailability in dog. It counts as ADME, organism-based, Canis lupus familiaris. Particulars: in vivo.
A short description of series [12]: Tested in vivo for bleeding time in african green monkey when administered at a dose of 0.3 mg/kg iv bolus + 0.1 mg/(kg.min) continuous infusion. It counts as functional, Cercopithecidae. In a few lines:
as §2

A short description of series [13]: Tested in vivo for time-to-occlusion in jugular vein of african green monkey when administered at a dose of 0.1 mg/kg iv bolus + 0.03 mg/(kg.min) continuous infusion. In kind it is functional, Cercopithecidae. In outline:
as §1

The nature of series [14]: Tested in vivo for time-to-occlusion in jugular vein of african green monkey when administered at a dose of 0.3 mg/kg iv bolus + 0.1 mg/(kg.min) continuous infusion. It counts as functional, Cercopithecidae. In outline: as §1
Series [15] in a line: Tested in vivo for time-to-occlusion in carotid artery of african green monkey when administered at a dose of 0.1 mg/kg iv bolus + 0.03 mg/(kg.min) continuous infusion. It counts as functional, Cercopithecidae.
Series [16] is described as follows: Volume of distribution in rhesus. It counts as ADME, organism-based, Macaca mulatta. Particulars: rhesus monkey, in vivo; read-out: Vdss.
The nature of series [17]: Tested in vivo for time-to-occlusion in jugular vein of african green monkey when administered at a dose of 0.05 mg/kg iv bolus + 0.02 mg/(kg.min) continuous infusion. In kind it is functional, Cercopithecidae. In outline:
as §1

Series [18] in a line: Clearance in dog. As to conditions: in vivo. It counts as ADME, organism-based, Canis lupus familiaris.
A short description of series [19]: Tested in vivo for bleeding time in african green monkey when administered at a dose of 0.03 mg/kg iv bolus + 0.01 mg/(kg.min) continuous infusion. It counts as functional, Cercopithecidae. In outline: as §2
Series [20] can be described thus: Volume of distribution in dog. It counts as ADME, organism-based, Canis lupus familiaris. Particulars: in vivo, read-out: Vdss.
A short description of series [21]: Tested in vivo for time-to-occlusion in carotid artery of african green monkey when administered at a dose of 0.03 mg/kg iv bolus + 0.01 mg/(kg.min) continuous infusion. It counts as functional, Cercopithecidae.
The nature of series [22]: Volume of distribution in rat. It counts as ADME, organism-based. As to conditions: in vivo, read-out: Vdss.
Series [23] in a line: Tested in vivo for bleeding time in african green monkey when administered at a dose of 0.1 mg/kg iv bolus + 0.03 mg/(kg.min) continuous infusion. It counts as functional, Cercopithecidae. In outline: as §2
Series [24] is described as follows: Half life in dog. It counts as ADME, organism-based, Canis lupus familiaris. Particulars: in vivo.
Series [25] in a line: Clearance in rat. Particulars: in vivo. In kind it is ADME, organism-based.
Series [26] can be described thus: Tested in vivo for time-to-occlusion in carotid artery of african green monkey when administered along with saline. In kind it is functional, Cercopithecidae.
Series [27] in a line: Tested in vivo for time-to-occlusion in carotid artery of african green monkey when administered at a dose of 0.3 mg/kg iv bolus + 0.1 mg/(kg.min) continuous infusion. It counts as functional, Cercopithecidae.
A short description of series [28]: Tested in vivo for bleeding time in african green monkey when administered at a dose of 0.05 mg/kg iv bolus + 0.02 mg/(kg.min) continuous infusion. In kind it is functional, Cercopithecidae. In outline:
as §2

Series [29] can be described thus: Tested in vivo for time-to-occlusion in carotid artery of african green monkey when administered at a dose of 0.05 mg/kg iv bolus + 0.02 mg/(kg.min) continuous infusion. In kind it is functional, Cercopithecidae.
Series [30] can be described thus: Clearance in rhesus. As to conditions: rhesus monkey, in vivo. It counts as ADME, organism-based, Macaca mulatta.
Series [31] can be described thus: Bioavailability in rat. In kind it is ADME, organism-based. As to conditions: in vivo.

Turning to `CCCCn1cnc(C(Cc2ccc(N)nc2)C(=O)O)c1` (centres undefined), the CLT50 in series [1] is 0.15 µM. The IC50 (in general, the midpoint of a concentration-inhibition curve) in series [2] is above 50 µM.

`Nc1ccc(CC(C(=O)O)c2c[nH]cn2)cn1` (stereo in doubt; 10b(+)) had a CLT50 in series [1] above 10 µM. The IC50 is above 50 µM in [2] and 1.8 µM in [3].

As to `Nc1ccc(CC(C(=O)O)c2cn(Cc3ccccc3)cn2)cn1` (centres undefined), the CLT50 in [1] was 0.74 µM. In addition, the IC50 in series [2] was above 50 µM; in [4], 0.028 µM.

Regarding `Cn1cnc(C(Cc2ccc(N)nc2)C(=O)O)c1` (centres undefined), the CLT50 in [1] amounted to 0.42 µM. In series [2], this compound displayed an IC50 above 50 µM.

On to `Nc1ccc(CC(C(=O)O)c2c[nH]cn2)cn1` (racemic), for which the CLT50 in series [1] stood at 0.97 µM. Moreover, in series [3], the IC50 stood at 0.08 µM.

`CCn1cnc(C(Cc2ccc(N)nc2)C(=O)O)c1` (centres undefined): the CLT50 in series [1] was 0.65 µM. In [2], this compound gave an IC50 above 50 µM.

In [1], `O=C(O)CC(Cc1ccccc1)C(=O)O` (centres undefined) returned a CLT50 above 50 µM.

Take `Nc1ccc(CC(C(=O)O)c2c[nH]cn2)cn1` (single isomer, unassigned; (-)): in [1], the CLT50 was 0.5 µM. In series [3], this compound gave an IC50 of 0.04 µM.

On to `O=C(O)C(Cc1ccccc1)c1c[nH]cn1` (centres undefined), for which, in series [1], the CLT50 is above 50 µM. In addition, the IC50 in series [2] was above 50 µM; in series [4], above 100 µM.

In [1], `CC(C)n1cnc(C(Cc2ccc(N)nc2)C(=O)O)c1` (centres undefined) displayed a CLT50 of 1.06 µM. For the same compound, the IC50 in [2] was above 50 µM.

The compound `CC(C)CCn1cnc(C(Cc2ccc(N)nc2)C(=O)O)c1` (stereo in doubt; 10j(-)) displayed a CLT50 in series [1] of 0.056 µM. Also, the values for the half-life in series [5], in [8] and in [24] were 48 min, 66 min and 36 min, respectively. Moreover, the TTO in [6] was determined as 96 min; in series [10], 128 min; in series [13], 171 min; in series [14], 216 min; in series [15], 52 min; in [17], 147 min. In addition, the TTO amounted to 61 min in series [21], 51 min in [26], 85 min in series [27] and 62 min in series [29]. Besides, the bioavailability (as a rule, dose-corrected exposure relative to a reference, in per cent) in series [7] stood at 12%; in series [11], 38%; in series [31], 47%. The Bleeding time in [9] stood at 2 min; in [12], 2.9 min; in series [19], 2 min; in series [23], 2.3 min; in series [28], 2.2 min. In addition, the Vd in series [16] is 0.26 L/kg; in series [20] it was 0.28 L/kg; in series [22] it was 1.36 L/kg. Also, the clearance (usually the rate of elimination divided by the concentration) in [18] is 6.1 mL/min/kg; in [25] it was 32 mL/min/kg; in series [30], 6.1 mL/min/kg. The half-maximal inhibitory concentration (IC50) is above 50 µM in series [2] and 0.002 µM in [3].

Consider `CC(C)CCn1cnc(C(Cc2ccc(N)nc2)C(=O)O)c1` (racemic), for which, in [1], the CLT50 is 0.12 µM. In series [3], this compound came in with an IC50 of 0.005 µM.

These data come from ChEMBL document CHEMBL1145913, “Synthesis and evaluation of imidazole acetic acid inhibitors of activated thrombin-activatable fibrinolysis inhibitor as novel antithrombotics” (J Med Chem, 2003).
